From ChEMBL document CHEMBL4382285, “Discovery of Novel Retigabine Derivatives as Potent KCNQ4 and KCNQ5 Channel Agonists with Improved Specificity” (ACS Med Chem Lett, 2019)
Active and inactive are the calls of the source. The rule behind the calls is not given here.

Experiments:
Type in all cases: cell-based
[1] = target: Potassium voltage-gated channel subfamily KQT member 2 (Rattus norvegicus) (UniProt O88943); assay: Activity at rat KCNQ2 expressed in CHOK1 cells assessed as ratio of amplitude of outward current in presence of test compound to amplitude of outward current in absence of test compound at 10 uM at -10 mV by whole cell patch clamp assay
Chain of Potassium voltage-gated channel subfamily KQT member 2 (Rattus norvegicus) (O88943 whole entry): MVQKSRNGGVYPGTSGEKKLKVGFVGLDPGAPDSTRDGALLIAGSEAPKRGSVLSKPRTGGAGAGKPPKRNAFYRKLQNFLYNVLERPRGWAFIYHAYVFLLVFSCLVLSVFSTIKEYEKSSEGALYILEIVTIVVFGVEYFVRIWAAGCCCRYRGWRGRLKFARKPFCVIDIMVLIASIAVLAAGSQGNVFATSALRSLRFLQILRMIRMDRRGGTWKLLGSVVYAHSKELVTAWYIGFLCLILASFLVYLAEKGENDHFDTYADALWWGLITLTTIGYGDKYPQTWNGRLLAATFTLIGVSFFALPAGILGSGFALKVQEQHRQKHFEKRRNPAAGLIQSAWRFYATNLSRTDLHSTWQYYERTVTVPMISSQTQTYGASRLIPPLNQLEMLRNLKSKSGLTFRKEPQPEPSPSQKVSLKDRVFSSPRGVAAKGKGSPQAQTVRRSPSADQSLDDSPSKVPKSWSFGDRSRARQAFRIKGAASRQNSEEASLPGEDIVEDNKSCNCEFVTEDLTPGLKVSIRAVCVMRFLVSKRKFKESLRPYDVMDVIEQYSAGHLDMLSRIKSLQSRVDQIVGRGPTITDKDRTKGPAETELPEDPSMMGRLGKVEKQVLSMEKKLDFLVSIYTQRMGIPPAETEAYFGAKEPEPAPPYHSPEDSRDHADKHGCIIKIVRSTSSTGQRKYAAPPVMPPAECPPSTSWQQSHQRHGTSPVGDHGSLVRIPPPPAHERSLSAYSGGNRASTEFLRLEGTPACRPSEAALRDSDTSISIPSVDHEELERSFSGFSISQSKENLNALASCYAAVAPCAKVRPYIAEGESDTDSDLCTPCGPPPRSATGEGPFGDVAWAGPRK
In short: (§1)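 CHO-K1 cells expressing the channel, whole-cell voltage clamp, compound at 10 μM. Read-out is the outward current ratio I/I0 with and without compound, taken at −10 mV. I/I0 > 1 counts as activation and < 1 as inhibition. More than four cells per compound.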

[2] = target: T1, Potassium voltage-gated channel subfamily KQT member 4 (Homo sapiens) (UniProt P56696); assay: Activity at human KCNQ4 expressed in CHOK1 cells assessed as ratio of amplitude of outward current in presence of test compound to amplitude of outward current in absence of test compound at 10 uM at -10 mV by whole cell patch clamp assay; in short: as §1
T1 sequence (whole entry): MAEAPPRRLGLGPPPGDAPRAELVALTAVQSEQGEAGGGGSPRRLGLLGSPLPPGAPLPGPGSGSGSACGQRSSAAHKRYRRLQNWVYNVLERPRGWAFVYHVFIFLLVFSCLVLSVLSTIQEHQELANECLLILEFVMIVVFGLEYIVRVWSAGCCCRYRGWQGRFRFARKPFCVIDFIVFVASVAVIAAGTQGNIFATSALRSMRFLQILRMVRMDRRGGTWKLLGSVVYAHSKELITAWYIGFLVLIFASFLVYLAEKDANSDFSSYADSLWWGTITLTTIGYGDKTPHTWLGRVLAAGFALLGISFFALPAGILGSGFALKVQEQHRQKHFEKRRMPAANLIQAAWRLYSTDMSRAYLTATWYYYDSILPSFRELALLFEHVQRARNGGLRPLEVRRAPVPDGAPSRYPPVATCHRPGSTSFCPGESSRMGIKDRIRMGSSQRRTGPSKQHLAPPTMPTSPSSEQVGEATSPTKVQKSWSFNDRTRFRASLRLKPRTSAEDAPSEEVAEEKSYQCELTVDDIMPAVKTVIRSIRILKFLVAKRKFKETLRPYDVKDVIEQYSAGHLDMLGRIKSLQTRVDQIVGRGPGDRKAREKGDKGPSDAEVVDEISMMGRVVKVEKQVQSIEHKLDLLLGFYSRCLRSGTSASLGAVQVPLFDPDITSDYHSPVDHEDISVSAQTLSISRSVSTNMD

[3] = target: T2, Potassium voltage-gated channel subfamily KQT member 5 (Homo sapiens, UniProt Q9NR82); assay: Activity at human KCNQ5 expressed in CHOK1 cells assessed as ratio of amplitude of outward current in presence of test compound to amplitude of outward current in absence of test compound at 10 uM at -10 mV by whole cell patch clamp assay; in short: as §1
T2 sequence (Q9NR82 whole entry): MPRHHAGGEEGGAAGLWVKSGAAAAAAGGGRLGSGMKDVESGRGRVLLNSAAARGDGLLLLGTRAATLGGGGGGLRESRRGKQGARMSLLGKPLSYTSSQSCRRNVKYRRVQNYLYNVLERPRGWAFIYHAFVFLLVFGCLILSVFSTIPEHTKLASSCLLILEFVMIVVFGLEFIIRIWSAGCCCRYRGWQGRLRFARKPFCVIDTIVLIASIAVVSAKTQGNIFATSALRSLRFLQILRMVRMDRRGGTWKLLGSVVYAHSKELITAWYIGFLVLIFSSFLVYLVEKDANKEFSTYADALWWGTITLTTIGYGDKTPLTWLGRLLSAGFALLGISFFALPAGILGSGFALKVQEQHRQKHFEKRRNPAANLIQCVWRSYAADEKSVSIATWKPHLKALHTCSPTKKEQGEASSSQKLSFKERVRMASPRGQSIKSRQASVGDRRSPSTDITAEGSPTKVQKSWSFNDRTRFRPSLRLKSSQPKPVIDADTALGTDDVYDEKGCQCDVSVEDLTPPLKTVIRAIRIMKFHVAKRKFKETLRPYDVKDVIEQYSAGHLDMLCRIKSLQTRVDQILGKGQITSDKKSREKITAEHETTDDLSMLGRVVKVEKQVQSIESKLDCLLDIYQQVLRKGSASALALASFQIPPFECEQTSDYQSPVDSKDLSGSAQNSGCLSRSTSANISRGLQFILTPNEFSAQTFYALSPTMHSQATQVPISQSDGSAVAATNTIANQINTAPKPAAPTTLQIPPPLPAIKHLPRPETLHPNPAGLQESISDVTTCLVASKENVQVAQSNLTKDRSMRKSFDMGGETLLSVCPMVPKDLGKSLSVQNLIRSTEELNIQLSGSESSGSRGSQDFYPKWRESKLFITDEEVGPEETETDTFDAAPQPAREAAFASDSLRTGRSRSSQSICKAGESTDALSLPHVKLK

[4] = target: T3, Potassium voltage-gated channel subfamily KQT member 4 (Homo sapiens, UniProt P56696); assay: Agonist activity at human KCNQ4 expressed in CHOK1 cells by whole cell patch clamp assay
T3 sequence (P56696 whole entry): T1 sequence (whole entry)
In short: (§2)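 Concentration–response by whole-cell voltage clamp in CHO-K1 cells transiently expressing the homomeric channel. EC50 and Hill coefficient come from fitting outward currents recorded across the tested concentrations.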

[5] = target: T2, Potassium voltage-gated channel subfamily KQT member 5; assay: Agonist activity at human KCNQ5 expressed in CHOK1 cells by whole cell patch clamp assay; in short: as §2
[6] = target: T4, Potassium voltage-gated channel subfamily KQT member 2 (Rattus norvegicus, UniProt O88943); assay: Agonist activity at rat KCNQ2 expressed in CHOK1 cells by whole cell patch clamp assay; in short: as §2
T4 sequence (O88943 whole entry): as the sequence (O88943 whole entry) above

[7] = target: Potassium voltage-gated channel subfamily KQT member 2 (Rattus norvegicus) (UniProt O88943); assay: Effect on voltage-dependent activation of rat KCNQ2 expressed in CHOK1 cells assessed as negative shift in current activation curve at 10 uM by whole cell patch clamp assay
[8] = target: T1, Potassium voltage-gated channel subfamily KQT member 4 (Homo sapiens); assay: Effect on voltage-dependent activation of human KCNQ4 expressed in CHOK1 cells assessed as negative shift in current activation curve at 10 uM by whole cell patch clamp assay
[9] = target: Potassium voltage-gated channel subfamily KQT member 2 (Rattus norvegicus) (UniProt O88943); assay: Inhibition of rat KCNQ2 expressed in CHOK1 cells at 10 uM at -10 mV by whole cell patch clamp assay relative to control; in short: as §1
[10] = target: T5, Potassium voltage-gated channel subfamily KQT member 3 (Rattus norvegicus, UniProt O88944); assay: Agonist activity at rat KCNQ3 expressed in CHOK1 cells assessed as increase in amplitude of outward current at 10 uM by whole cell patch clamp assay relative to control
T5 sequence (O88944 whole entry): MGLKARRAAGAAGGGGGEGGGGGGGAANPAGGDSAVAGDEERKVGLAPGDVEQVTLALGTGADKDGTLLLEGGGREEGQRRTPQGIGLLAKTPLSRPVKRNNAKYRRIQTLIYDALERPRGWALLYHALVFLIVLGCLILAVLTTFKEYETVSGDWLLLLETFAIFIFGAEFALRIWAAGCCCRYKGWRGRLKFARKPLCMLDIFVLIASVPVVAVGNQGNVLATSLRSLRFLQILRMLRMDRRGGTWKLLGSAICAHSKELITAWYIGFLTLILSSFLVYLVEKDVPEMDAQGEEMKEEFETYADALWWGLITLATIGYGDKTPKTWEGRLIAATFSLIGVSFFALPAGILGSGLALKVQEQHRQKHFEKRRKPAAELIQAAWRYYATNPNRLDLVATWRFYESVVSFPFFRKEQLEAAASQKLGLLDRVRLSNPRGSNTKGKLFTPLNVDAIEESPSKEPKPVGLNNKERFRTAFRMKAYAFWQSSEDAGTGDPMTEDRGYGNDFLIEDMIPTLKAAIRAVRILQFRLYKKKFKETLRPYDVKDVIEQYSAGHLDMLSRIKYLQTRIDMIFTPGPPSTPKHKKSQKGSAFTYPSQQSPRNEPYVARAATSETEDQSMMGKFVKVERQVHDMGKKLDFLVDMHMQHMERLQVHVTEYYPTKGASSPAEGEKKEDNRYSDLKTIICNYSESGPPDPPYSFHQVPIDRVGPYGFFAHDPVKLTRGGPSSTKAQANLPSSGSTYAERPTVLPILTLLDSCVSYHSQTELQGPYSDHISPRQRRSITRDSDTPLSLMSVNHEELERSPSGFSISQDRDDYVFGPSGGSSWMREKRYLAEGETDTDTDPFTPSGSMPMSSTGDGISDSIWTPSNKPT
In short: (§3)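 Individual KCNQ subtypes and KCNQ2/3 heteromers transfected into CHO cells, whole-cell recording before and after 10 μM compound. Cells held at −80 mV, stepped from −90 to +60 mV in 10 mV increments for 1500 ms, then to −120 mV for 500 ms. Currents compared at −10 and +60 mV.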

[11] = target: Voltage-gated potassium channel, KQT; KCNQ2(Kv7.2)/KCNQ3(Kv7.3) (Homo sapiens, UniProt O43526+O43525); assay: Agonist activity at KCNQ2/KCNQ3 (unknown origin) expressed in CHOK1 cells assessed as increase in amplitude of outward current at 10 uM by whole cell patch clamp assay relative to control; in short: as §3
Chain of Voltage-gated potassium channel, KQT; KCNQ2(Kv7.2)/KCNQ3(Kv7.3) (O43526 whole entry): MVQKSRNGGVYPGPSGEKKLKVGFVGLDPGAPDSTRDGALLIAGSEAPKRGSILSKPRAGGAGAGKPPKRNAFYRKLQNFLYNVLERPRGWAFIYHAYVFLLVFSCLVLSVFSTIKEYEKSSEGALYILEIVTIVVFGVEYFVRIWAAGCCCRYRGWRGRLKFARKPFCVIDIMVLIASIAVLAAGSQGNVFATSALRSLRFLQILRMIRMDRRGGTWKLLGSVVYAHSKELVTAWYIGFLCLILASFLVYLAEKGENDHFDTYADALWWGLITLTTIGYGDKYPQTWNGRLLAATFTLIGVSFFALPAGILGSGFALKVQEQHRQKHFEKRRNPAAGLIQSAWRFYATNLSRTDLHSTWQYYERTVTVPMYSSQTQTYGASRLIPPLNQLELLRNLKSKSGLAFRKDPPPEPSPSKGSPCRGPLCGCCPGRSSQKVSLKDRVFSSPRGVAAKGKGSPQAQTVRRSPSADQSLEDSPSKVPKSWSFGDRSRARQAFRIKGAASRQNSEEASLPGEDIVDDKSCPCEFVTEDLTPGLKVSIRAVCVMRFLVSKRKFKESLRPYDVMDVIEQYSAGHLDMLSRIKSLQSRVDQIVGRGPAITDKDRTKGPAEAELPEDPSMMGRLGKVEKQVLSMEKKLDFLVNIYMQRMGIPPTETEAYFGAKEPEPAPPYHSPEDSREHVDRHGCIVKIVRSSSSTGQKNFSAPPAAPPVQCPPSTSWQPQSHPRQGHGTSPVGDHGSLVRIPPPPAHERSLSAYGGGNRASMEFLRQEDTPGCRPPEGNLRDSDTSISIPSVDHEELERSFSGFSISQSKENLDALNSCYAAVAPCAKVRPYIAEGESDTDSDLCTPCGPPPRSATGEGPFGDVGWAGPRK
Chain of Voltage-gated potassium channel, KQT; KCNQ2(Kv7.2)/KCNQ3(Kv7.3) (O43525 whole entry): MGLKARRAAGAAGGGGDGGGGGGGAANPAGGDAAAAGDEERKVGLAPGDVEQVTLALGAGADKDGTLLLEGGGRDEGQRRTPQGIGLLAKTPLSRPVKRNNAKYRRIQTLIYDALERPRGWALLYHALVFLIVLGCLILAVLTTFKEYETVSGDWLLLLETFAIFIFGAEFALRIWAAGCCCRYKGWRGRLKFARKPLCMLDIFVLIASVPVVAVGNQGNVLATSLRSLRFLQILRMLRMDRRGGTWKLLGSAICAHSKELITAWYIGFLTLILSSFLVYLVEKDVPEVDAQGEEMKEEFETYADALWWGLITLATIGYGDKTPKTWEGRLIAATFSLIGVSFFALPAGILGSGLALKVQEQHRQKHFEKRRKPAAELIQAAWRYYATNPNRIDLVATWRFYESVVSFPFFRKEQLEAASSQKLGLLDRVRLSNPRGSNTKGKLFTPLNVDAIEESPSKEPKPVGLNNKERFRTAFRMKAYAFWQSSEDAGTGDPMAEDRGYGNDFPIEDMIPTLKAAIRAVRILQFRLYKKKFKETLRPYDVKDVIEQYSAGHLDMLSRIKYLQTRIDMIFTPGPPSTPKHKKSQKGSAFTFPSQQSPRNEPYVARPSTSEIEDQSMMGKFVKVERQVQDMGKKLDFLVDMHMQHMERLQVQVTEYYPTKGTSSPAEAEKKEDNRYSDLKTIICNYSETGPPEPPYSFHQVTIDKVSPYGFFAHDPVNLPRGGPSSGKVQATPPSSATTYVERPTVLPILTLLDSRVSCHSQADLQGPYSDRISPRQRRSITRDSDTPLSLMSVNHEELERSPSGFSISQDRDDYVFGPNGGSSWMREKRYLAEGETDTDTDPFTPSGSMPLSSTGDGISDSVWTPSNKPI

[12] = target: T4, Potassium voltage-gated channel subfamily KQT member 2; assay: Activation of rat homomeric KCNQ2 expressed in CHOK1 cells assessed as outward current amplitude up to 30 uM by whole cell patch clamp assay
In short: (§4)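 Homomeric KCNQ2 in CHO-K1 cells, whole-cell voltage clamp, compound applied over 1–30 μM. Change in outward current amplitude was read against the pre-drug current, including at 30 μM.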

[13] = target: Potassium voltage-gated channel subfamily KQT member 2 (Rattus norvegicus) (UniProt O88943); assay: Inhibition of rat homomeric KCNQ2 expressed in CHOK1 cells assessed as effect on outward current amplitude at 30 uM by whole cell patch clamp assay; in short: as §4
[14] = target: Potassium voltage-gated channel subfamily KQT member 2 (Rattus norvegicus) (UniProt O88943); assay: Channel opening activity at rat KCNQ2 expressed in CHOK1 cells at 10 uM at -60 mV by whole cell patch clamp assay
[15] = target: T1, Potassium voltage-gated channel subfamily KQT member 4 (Homo sapiens); assay: Channel opening activity at human KCNQ4 expressed in CHOK1 cells at 10 uM at -60 mV by whole cell patch clamp assay

SMILES	Ratio [1]	Ratio [2]	Ratio [3]	other results
C#CCN(Cc1ccc(F)cc1)c1ccc(NC(=O)OCC)c(NC(=O)OCC(C)C)c1	1.04	5.19	4.84	
C#CCN(Cc1ccc(F)cc1)c1ccc(NC(=O)OC(C)(C)C)c(NC(=O)OCC)c1	1.07	7.71	4.59	EC50 [4]: 1420 nM; EC50 [5]: 1370 nM; EC50 [6]: > 30000 nM
C#CCN(Cc1ccc(F)cc1)c1ccc(NC(=O)Oc2ccccc2)c(NC(=O)Oc2ccccc2)c1	0.91	1.22	1.16	
C#CCN(Cc1ccc(F)cc1)c1ccc(NC(=O)OCC(C)C)c(NC(=O)OCC(C)C)c1	0.83	1.52	1.73	
CCOC(=O)Nc1ccc(N(CC=C(C)C)Cc2ccc(F)cc2)cc1NC(=O)OCC	0.66	3.63	1.37	
CCOC(=O)Nc1ccc(N(CC#Cc2ccccc2)Cc2ccc(F)cc2)cc1NC(=O)OCC	1.26	1.54	1.13	
CCOC(=O)Nc1ccc(NCc2ccc(F)cc2)cc1N [EZOGABINE]	1.6			EC50 [4]: 5900 nM; EC50 [5]: 3450 nM; EC50 [6]: 2170 nM; Activity [7]: 20 to 30 mV; Activity [8]: 20 to 30 mV
C#CCN(Cc1ccc(F)cc1)c1ccc(NC(=O)OCCC)c(NC(=O)OCCC)c1	0.78	2.58	2.75	
C#CCN(Cc1ccc(F)cc1)c1ccc(NC(=O)OC2CCCC2)c(NC(=O)OC2CCCC2)c1	0.21	0.88	1.25	
C#CCN(Cc1ccc(F)cc1)c1ccc(NC(=O)OCC)c(NC(=O)OC(C)C)c1	0.94	5.01	5.71	
C#CCN(Cc1ccc(F)cc1)c1ccc(NC(=O)OC)c(NC(=O)OC)c1	1.37	4.77	2.89	
C#CCN(Cc1ccc(F)cc1)c1ccc(NC(=O)OC2CCC2)c(NC(=O)OC2CCC2)c1	0.26	1.21	1.33	
C#CCN(Cc1ccc(F)cc1)c1ccc(NC(=O)OCC)c(NC(=O)OCCC)c1	1.07	3.95	5.81	
C#CCN(Cc1ccc(F)cc1)c1ccc(NC(=O)OC(C)(C)C)c(NC(=O)OC(C)(C)C)c1	1	3.05	5.32	EC50 [4]: 2030 nM; EC50 [5]: 2430 nM; EC50 [6]: > 30000 nM
C#CCN(Cc1ccc(F)cc1)c1ccc(NC(=O)OCc2ccccc2)c(NC(=O)OCc2ccccc2)c1	1.25	3.02	3.57	
C#CCN(Cc1ccc(F)cc1)c1ccc(NC(=O)OC2CC2)c(NC(=O)OC2CC2)c1	0.64	1.51	2.55	
CCOC(=O)Nc1ccc(N(CC2=CCCCC2)Cc2ccc(F)cc2)cc1NC(=O)OCC	1.19	1.49	1.05	
C#CCN(Cc1ccc(F)cc1)c1ccc(NC(=O)OCC)c(NC(=O)OCC=C)c1	0.96	3.68	4.67	
C=CCN(Cc1ccc(F)cc1)c1ccc(NC(=O)OCC)c(NC(=O)OCC)c1	0.3		1.49	inhibition [9]: 70%
C/C=C(\C)CN(Cc1ccc(F)cc1)c1ccc(NC(=O)OCC)c(NC(=O)OCC)c1	0.85	2.36	1.28	
C#CCN(Cc1ccc(F)cc1)c1ccc(NC(=O)OCCCC)c(NC(=O)OCCCC)c1	0.77	2.75	4.13	
C/C=C/CN(Cc1ccc(F)cc1)c1ccc(NC(=O)OCC)c(NC(=O)OCC)c1	0.87	1.85	1.36	
C#CCN(Cc1ccc(F)cc1)c1ccc(NC(=O)OCC)c(NC(=O)OCc2ccccc2)c1	0.97	1.27	2.57	
C#CCN(Cc1ccc(F)cc1)c1ccc(NC(=O)OCC=C)c(NC(=O)OCC=C)c1	0.67	2.21	5.26	
C#CCN(Cc1ccc(F)cc1)c1ccc(NC(=O)OC(C)C)c(NC(=O)OC(C)C)c1	0.35	1.33	3.11	
C#CCN(Cc1ccc(F)cc1)c1ccc(NC(=O)OCC)c(NC(=O)OC(C)(C)C)c1	1.16	6.37	4.58	EC50 [4]: 780 nM; EC50 [5]: 1680 nM; EC50 [6]: > 30000 nM; fold change (FC) [10]: 1.5; fold change (FC) [11]: 1.5; Activity [12]: Not Active; inhibition [13]: Active; Activity [7]: inactive; Activity [8]: inactive; Activity [14]: inactive; Activity [15]: inactive
C#CCN(Cc1ccc(F)cc1)c1ccc(NC(=O)OCC)c(NC(=O)OCCCC)c1	1.06	4.16	3.62	
C#CCN(Cc1ccc(F)cc1)c1ccc(NC(=O)OCC)c(NC(=O)OC)c1	0.61	2.56	3.34	
